# According to ChEMBL document CHEMBL1136045, “Synthesis, in vitro receptor binding, and in vivo evaluation of fluorescein and carbocyanine peptide-based optical contrast agents” (J Med Chem, 2002):
# Target: Gastrin-releasing peptide receptor (Rattus norvegicus, UniProt P52500)
# Test: In vitro binding affinity of [111In]DTPA-[Y4]-bombesin to bombesin receptor in the rat pancreatic acinar cell line, AR42J
# Summary of the method: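 Competition binding on AR42-J rat pancreatic acinar cell membranes (~50 μg/well) with the tracer [111In]-DTPA-[P1,Y4]-bombesin and increasing concentrations of cold competitor. Buffer was 50 mM Tris-HCl pH 7.4, 5 mM MgCl2, 0.2 mg/mL BSA. Incubation 90 min at room temperature, then filtration and washing. Bound radioactivity was gamma-counted, and IC50 came from a four-parameter fit.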
# Chain of Gastrin-releasing peptide receptor (P52500 whole entry): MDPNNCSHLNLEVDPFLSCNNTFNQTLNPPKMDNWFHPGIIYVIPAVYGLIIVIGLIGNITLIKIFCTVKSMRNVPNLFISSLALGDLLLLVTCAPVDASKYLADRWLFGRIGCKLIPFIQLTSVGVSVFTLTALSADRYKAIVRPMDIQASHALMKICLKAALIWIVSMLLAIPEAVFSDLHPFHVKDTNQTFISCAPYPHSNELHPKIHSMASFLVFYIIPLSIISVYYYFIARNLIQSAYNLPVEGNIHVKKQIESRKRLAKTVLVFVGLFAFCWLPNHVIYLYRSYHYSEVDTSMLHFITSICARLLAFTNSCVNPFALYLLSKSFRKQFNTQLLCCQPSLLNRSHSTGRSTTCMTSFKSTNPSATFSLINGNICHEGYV
row,Structure (SMILES),IC50 [nM]
1,CSCC[C@H](NC(=O)[C@H](CC(C)C)NC(=O)[C@H](Cc1c[nH]cn1)NC(=O)CNC(=O)[C@@H](NC(=O)[C@H](C)NC(=O)[C@H](Cc1c[nH]c2ccccc12)NC(=O)[C@H](CCC(N)=O)NC(=O)[C@H](CCCCN)NC(=S)Nc1ccc2c(c1)C(=O)OC21c2ccc(O)cc2Oc2cc(O)ccc21)C(C)C)C(N)=O,5.8
2,CSCC[C@H](NC(=O)[C@H](CC(C)C)NC(=O)[C@H](Cc1c[nH]cn1)NC(=O)CNC(=O)[C@@H](NC(=O)[C@H](C)NC(=O)[C@H](Cc1c[nH]c2ccccc12)NC(=O)[C@H](CCC(N)=O)NC(=S)Nc1ccc2c(c1)C(=O)OC21c2ccc(O)cc2Oc2cc(O)ccc21)C(C)C)C(N)=O,3.2
3,CSCC[C@H](NC(=O)[C@H](CC(C)C)NC(=O)[C@H](Cc1c[nH]cn1)NC(=O)CNC(=O)[C@@H](NC(=O)[C@H](C)NC(=O)[C@H](Cc1c[nH]c2ccccc12)NC(=O)[C@H](CCC(N)=O)NC(=O)CNC(=O)[C@H](CO)NC(=O)CNC(=O)[C@@H](N)CCCCN)C(C)C)C(N)=O,4.8
4,CSCC[C@H](NC(=O)[C@H](CC(C)C)NC(=O)[C@H](Cc1c[nH]cn1)NC(=O)CNC(=O)[C@@H](NC(=O)[C@H](C)NC(=O)[C@H](Cc1c[nH]c2ccccc12)NC(=O)[C@H](CCC(N)=O)NC(=O)CNC(=O)[C@H](CO)NC(=O)CNC(=O)[C@H](CCCCN)NC(=S)Nc1ccc2c(c1)C(=O)OC21c2ccc(O)cc2Oc2cc(O)ccc21)C(C)C)C(N)=O,15.6
5,CSCC[C@H](NC(=O)[C@H](CC(C)C)NC(=O)[C@H](Cc1c[nH]cn1)NC(=O)CNC(=O)[C@@H](NC(=O)[C@H](C)NC(=O)[C@H](Cc1c[nH]c2ccccc12)NC(=O)[C@H](CCC(N)=O)NC(=O)CNC(=O)[C@H](CO)NC(=O)CNC(=S)Nc1ccc2c(c1)C(=O)OC21c2ccc(O)cc2Oc2cc(O)ccc21)C(C)C)C(N)=O,9.2
6,CSCC[C@H](NC(=O)[C@H](CC(C)C)NC(=O)[C@H](Cc1c[nH]cn1)NC(=O)CNC(=O)[C@@H](NC(=O)[C@H](C)NC(=O)[C@H](Cc1c[nH]c2ccccc12)NC(=O)[C@H](CCC(N)=O)NC(=O)CNC(=O)[C@H](CO)NC(=O)CN)C(C)C)C(N)=O,7.6
7,CSCC[C@H](NC(=O)[C@H](CC(C)C)NC(=O)[C@H](Cc1c[nH]cn1)NC(=O)CNC(=O)[C@@H](NC(=O)[C@H](C)NC(=O)[C@H](Cc1c[nH]c2ccccc12)NC(=O)[C@H](CCC(N)=O)NC(=O)[C@@H](N)CCCCN)C(C)C)C(N)=O,10.5
8,CSCC[C@H](NC(=O)[C@H](CC(C)C)NC(=O)[C@H](Cc1c[nH]cn1)NC(=O)CNC(=O)[C@@H](NC(=O)[C@H](C)NC(=O)[C@H](Cc1c[nH]c2ccccc12)NC(=O)[C@H](CCC(N)=O)NC(=O)CNC(=O)[C@H](CO)NC(=O)CNC(=O)[C@H](CCCCNC(=S)Nc1ccc2c(c1)C(=O)OC21c2ccc(O)cc2Oc2cc(O)ccc21)NC(=S)Nc1ccc2c(c1)C(=O)OC21c2ccc(O)cc2Oc2cc(O)ccc21)C(C)C)C(N)=O,20.5
9,CSCC[C@H](NC(=O)[C@H](CC(C)C)NC(=O)[C@H](Cc1c[nH]cn1)NC(=O)CNC(=O)[C@@H](NC(=O)[C@H](C)NC(=O)[C@H](Cc1c[nH]c2ccccc12)NC(=O)[C@H](CCC(N)=O)NC(=O)[C@H](CCCCNC(=O)CN(CCN(CCN(CC(=O)O)CC(=O)O)CC(=O)O)CC(=O)O)NC(=O)CN(CCN(CCN(CC(=O)O)CC(=O)O)CC(=O)O)CC(=O)O)C(C)C)C(N)=O,240
10,CSCC[C@H](NC(=O)[C@H](CC(C)C)NC(=O)[C@H](Cc1c[nH]cn1)NC(=O)CNC(=O)[C@@H](NC(=O)[C@H](C)NC(=O)[C@H](Cc1c[nH]c2ccccc12)NC(=O)[C@H](CCC(N)=O)NC(=O)[C@H](CCCCNC(=O)CN(CCN(CCN(CC(=O)O)CC(=O)O)CC(=O)O)CC(=O)O)NC(=S)Nc1ccc2c(c1)C(=O)OC21c2ccc(O)cc2Oc2cc(O)ccc21)C(C)C)C(N)=O,20
11,CSCC[C@H](NC(=O)[C@H](CC(C)C)NC(=O)[C@H](Cc1c[nH]cn1)NC(=O)CNC(=O)[C@@H](NC(=O)[C@H](C)NC(=O)[C@H](Cc1c[nH]c2ccccc12)NC(=O)[C@H](CCC(N)=O)NC(=O)[C@H](CCCCNC(=S)Nc1ccc2c(c1)C(=O)OC21c2ccc(O)cc2Oc2cc(O)ccc21)NC(=S)Nc1ccc2c(c1)C(=O)OC21c2ccc(O)cc2Oc2cc(O)ccc21)C(C)C)C(N)=O,9.5
